Laboratory results published in PubChem BioAssay.
The source made the active and inactive calls.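 Rule for the calls, unless noted: active = fluorescence slope higher than the sample average by over 3 SD (cut at about -0.22 in these data, passing the limit was not always enough); inactive = the rest.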

Legend:
[1] = inhibitors of TNFa-induced NFkB p65 translocation, primary screen, imaging, HUVEC, MLSMR starter and 10KST1 sets (AID 438;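 active = inhibition above 20% together with a positive visual image hit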;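 note: compound added about 3h40 before a 20 min TNFalpha stimulation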;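 for inhibition: signal is the nuclear over cytoplasmic p65 intensity ratio per well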); details: HUVEC TNFa-induced p65 nuclear translocation; cell count: measured here: nuclei count (cytotoxicity indicator), at 2.08 µM; inhibition: at 2 µM, stronger effect = higher value, 0% TNFa-plus-vehicle, 100% no-TNFa wells
[2] = inhibitors of E-selectin induction by TNFa, primary screen, imaging, HUVEC, immunofluorescence, MLSMR starter and 10KST1 sets (AID 487;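 active = visually confirmed hit in the image check and inhibition above 20%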;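 for inhibition: signal is fraction of cell area covered by stained E-selectin grains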;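 for nuclei count: 100% = median nuclei count of all wells on the same plate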); details: HUVEC TNFalpha-induced E-selectin immunofluorescence imaging, at 2 µM; inhibition: stronger effect = higher value; nuclei count: measured here: cell number, toxicity
[3] = DUSP6 inhibitors restoring Erk phosphorylation by chemical complementation, primary imaging in DUSP6-transfected HeLa (AID 609;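 active = compounds giving at least 50% inhibition in the cell-based MKP-3 phosphatase rescue imaging test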;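 for inhibition: phospho-Erk level distribution per well compared with pooled transfected vehicle control wells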); details: HeLa MKP-3 transfected, phospho-Erk imaging KS statistic, at 10 µM, cells stimulated with TPA for 15 min
[4] = target: Dual specificity protein phosphatase 6 (Homo sapiens) (UniProt Q16828); assay: as above; details: HeLa MKP-3 transfected, phospho-Erk imaging KS statistic; at 10 µM; stronger effect = higher value; cells stimulated with TPA for 15 min
Chain of Dual specificity protein phosphatase 6 (Homo sapiens) (Q16828 whole entry, looked up): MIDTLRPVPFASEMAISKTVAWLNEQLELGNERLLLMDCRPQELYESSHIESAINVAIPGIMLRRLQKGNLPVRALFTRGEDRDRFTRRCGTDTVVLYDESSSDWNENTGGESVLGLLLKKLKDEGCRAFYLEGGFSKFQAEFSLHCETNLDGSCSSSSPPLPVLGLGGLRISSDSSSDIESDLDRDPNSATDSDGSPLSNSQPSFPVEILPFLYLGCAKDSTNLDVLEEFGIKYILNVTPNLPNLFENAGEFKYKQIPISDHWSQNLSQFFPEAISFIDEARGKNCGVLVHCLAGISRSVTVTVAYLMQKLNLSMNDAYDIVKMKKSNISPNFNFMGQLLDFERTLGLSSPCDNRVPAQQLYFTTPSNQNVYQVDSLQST

[5] = target: Voltage-gated potassium channel subunit beta-2 (Rattus norvegicus) (UniProt P62483); assay: KvBeta enzyme negative modulators, primary screen, biochemical, NADPH fluorescence (AID 622); details: recombinant KvBeta, 4-cyanobenzaldehyde reduction, at 10 µM, stronger effect = higher value;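 note: slope of raw intensity against log time taken from 70 to 1610 s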
Chain of Voltage-gated potassium channel subunit beta-2 (Rattus norvegicus) (P62483 whole entry, looked up): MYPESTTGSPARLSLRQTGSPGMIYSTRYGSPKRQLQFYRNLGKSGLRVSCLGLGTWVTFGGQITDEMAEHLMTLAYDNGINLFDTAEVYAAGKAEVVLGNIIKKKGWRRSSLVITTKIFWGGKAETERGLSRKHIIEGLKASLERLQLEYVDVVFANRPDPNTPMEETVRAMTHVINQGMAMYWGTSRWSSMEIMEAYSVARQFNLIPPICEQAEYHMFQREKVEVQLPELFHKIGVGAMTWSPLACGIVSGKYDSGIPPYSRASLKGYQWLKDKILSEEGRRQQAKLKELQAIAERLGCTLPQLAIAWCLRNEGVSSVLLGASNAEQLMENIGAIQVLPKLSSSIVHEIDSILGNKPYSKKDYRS

[6] = target: Voltage-gated potassium channel subunit beta-2 (Rattus norvegicus) (UniProt P62483); assay: KvBeta positive modulators, primary screen, biochemical, NADPH fluorescence (AID 623;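 active = NADPH fluorescence slope more negative than the mean of all samples by about 3 SD, 99.7% confidence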;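 note: fluorescence intensity change per second fitted from 20 to 320 s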); details: Recombinant KvBeta, NADPH fluorescence decrease slope, 10 min; at 10 µM; stronger effect = lower value
[7] = target: Muscarinic acetylcholine receptor M4 (Homo sapiens) (UniProt P08173); assay: compounds altering M4/GIRK thallium flux, either direction, primary screen, M4 allosteric agonist project, cell-based, HEK293 M4/GIRK, BTC-AM (AID 625;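 active = fluorescence slope after compound addition differing from the mean of all tested samples at 99.7% confidence, mostly higher but some lower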;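 note: thallium influx through GIRK channels coupled to M4 in HEK293 cells with BTC-AM dye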); details: at 10 µM, actives lie on both sides
Chain of Muscarinic acetylcholine receptor M4 (Homo sapiens) (P08173 whole entry, looked up): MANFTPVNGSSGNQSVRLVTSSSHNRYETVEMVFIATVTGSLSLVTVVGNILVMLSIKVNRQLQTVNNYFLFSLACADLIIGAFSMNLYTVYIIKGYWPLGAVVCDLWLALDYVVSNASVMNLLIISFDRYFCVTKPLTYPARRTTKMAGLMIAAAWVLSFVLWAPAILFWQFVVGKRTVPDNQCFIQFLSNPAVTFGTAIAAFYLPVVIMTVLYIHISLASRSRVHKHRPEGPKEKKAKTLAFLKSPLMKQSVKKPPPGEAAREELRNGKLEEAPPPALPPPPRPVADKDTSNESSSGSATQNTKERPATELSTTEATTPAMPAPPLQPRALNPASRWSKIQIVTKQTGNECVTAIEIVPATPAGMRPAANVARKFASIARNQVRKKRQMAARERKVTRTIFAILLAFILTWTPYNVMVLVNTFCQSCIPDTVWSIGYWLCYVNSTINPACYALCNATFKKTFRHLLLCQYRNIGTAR
Summary of the method: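 assay system = HEK293 cells with M4 receptor and GIRK channels | medium = pH 7.3 thallium assay buffer | doses = 10 µM final, single point | timing = cells overnight at 37 °C, BTC-AM loading 1 h, reads 2 min total | signal = BTC-AM fluorescence, 1 Hz kinetic reads | read-out = post-addition slope, 15–24 s, of baseline-normalized fluorescence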

[8] = inhibitors of larval lipid processing in zebrafish, primary screen, whole organism, PED6 fluorescence, gall bladder and intestine (AID 686;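 active = a full or partial loss of lipid-probe fluorescence in the fish gall bladder, intestine or both, judged by eye; inactive = no fluorescence loss, or compound toxic to the fish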;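 note: larvae 5 to 7 days old with five fish per well; signal comes from phospholipase A2 cleavage of quenched PED6 carried via bile; overnight exposure to compound and PED6 before scoring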); details: Zebrafish larvae PED6 lipid processing, fluorescence scoring; screened at 20 µM (by protocol)
Summary of the method: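 Also added: quenched phospholipase substrate PED6, 100 nM final, ingested by larvae; System: zebrafish larvae, 5-7 d; Quantity: 5 larvae per well; Compound: 20 µM single dose; Schedule: overnight compound and PED6 incubation; Read-out: visual per-well fluorescence inhibition score; Measured by: By-eye fluorescence microscopy; Medium: E3.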

[9] = inhibitors of Chlamydomonas gravitaxis, primary screen, whole organism, Chlamydomonas reinhardtii, WT vs cilia-less mutant, absorbance, 96-well (AID 463189;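 active = inhibition at or above 50% relative to wild type and mutant plate controls; inactive = inhibition below 50%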;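 note: 0% = wild type cc124 cells in DMSO and 100% = ciliumless bld1 mutant cells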); details: OD600 absorbance, 2 days, at 10 µM, stronger effect = higher value
[10] = measured here: cell density z-score
[11] = measured here: nuclear c-Myc green intensity z-score
[12] = measured here: nuclear pErk red intensity z-score, stronger effect = higher value

Row | SMILES | cell count [1] | inhibition [1] | inhibition [2] | nuclei count [2] [%] | z-score [3, 10] | z-score [3, 11] | z-score [3, 12] | inhibition [4] | fluorescence slope [5] | NADPH fluorescence slope [6] | fluorescence slope [7] | outcome [8] | inhibition [9]
1 | CC(C)Cc1nc(N2CCOCC2)c(C#N)c2c1COC(C)(C)C2 | 584 | -7% (inactive) | -84.6% (inactive) | 146 | -0.646 | 0.861 | 0.329 | -2.09% (inactive) | -0.405 (inactive) | -3.3e-05 (inactive) | 0.00418 (inactive) | inactive | 3.97% (inactive)
2 | CCCOc1cccc(C2/C(=C(/O)c3ccc(F)cc3)C(=O)C(=O)N2CCN(C)C)c1 (stereo not given) | 676 | -13.2% (inactive) | -51.1% (inactive) | 132 | 0.0201 | -1.18 | -0.732 | -2.91% (inactive) | -0.478 (inactive) | -2.8e-05 (inactive) | 0.00611 (inactive) | inactive | 12.9% (inactive)
3 | CC(C)NCc1c(O)c(Br)cc2oc3c(c12)CCCC3 | 533 | 9.9% (inactive) | -3.5% (inactive) | 99.8 | 0.0675 | -0.158 | -0.115 | -7.67% (inactive) | -0.517 (inactive) | -1.1e-05 (inactive) | 0.00361 (inactive) | inactive | 53.2% (active)
4 | C#CC1CN(Cc2ccccc2)CC(C#C)N1C (stereo not given) | 690 | -3% (inactive) | 9% (inactive) | 156 | -0.126 | -0.517 | 1.32 | -7.67% (inactive) | -0.44 (inactive) | -3.5e-05 (inactive) | 0.00453 (inactive) | inactive | -0.669% (inactive)
5 | N#CCSc1nc2c(c(=O)n1Cc1ccco1)C1(CCCC1)Cc1ccccc1-2 | 500 | -2.6% (inactive) | -97.3% (inactive) | 150 | 0.3 | 0.666 | -0.907 | 13.9% (inactive) | -0.397 (inactive) | -2.2e-05 (inactive) | 0.00897 (inactive) | active; weak signal in gallbladder and intestine | -7.4% (inactive)
6 | COc1cc2c(cc1OC)C1(CCCC1)C(N)=C2C#N | 374 | 2.5% (inactive) | 36.9% (inactive) | 104 | -0.0432 | -0.638 | 1.42 | 17.4% (inactive) | -0.437 (inactive) | -0.000121 (inactive) | 0.00412 (inactive) | inactive | 2.1% (inactive)
7 | CCOc1ccc2c(c1)n([O-])c1c([n+]2=O)CCCC1 | 345 | 6.9% (inactive) | -31.4% (inactive) | 84.7 | -0.67 | 0.548 | -1.91 | 23.4% (inactive) | -0.4 (inactive) | -0.000101 (inactive) | 0.0052 (inactive) | inactive | 32.8% (inactive)
8 | CCc1nc(NCCN2CCOCC2)c(C#N)c2c1CCCC2 | 358 | -2.8% (inactive) | -19.6% (inactive) | 79.7 | -0.865 | 0.944 | 0.38 | 11.4% (inactive) | -0.595 (inactive) | 4.1e-06 (inactive) | 0.00436 (inactive) | inactive | 30.2% (inactive)
9 | CC1(C)Cc2c(sc3nc(SCC(=O)NCc4ccco4)n(-c4ccccc4)c(=O)c23)CS1 | 501 | -2.3% (inactive) | -158% (inactive) | 112 | -1.09 | -0.43 | 0.302 | 1.98% (inactive) | -0.431 (inactive) | -4.8e-05 (inactive) | 0.00628 (inactive) | inactive | -14.1% (inactive)
10 | CCCSc1nc(N2CCOCC2)c2c(c1C#N)CCCC2 | 569 | -12.9% (inactive) | -93.9% (inactive) | 147 | 0.303 | 0.327 | 2.25 | 10.9% (inactive) | -0.467 (inactive) | -0.000102 (inactive) | 0.00772 (inactive) | inactive | 5.19% (inactive)
11 | CCCCN(C(=O)CCC(=O)O)C1CC(=O)N(c2ccc(OCCC)cc2)C1=O (stereo not given) | 639 | 5.2% (inactive) | -33% (inactive) | 116 | -0.992 | -0.45 | -0.105 | -9.53% (inactive) | -0.464 (inactive) | -2.3e-05 (inactive) | 0.00463 (inactive) | inactive | -0.122% (inactive)
12 | Cc1cc(=O)oc(C)c1C(=O)NCCC1=CCCCC1 | 603 | -7.1% (inactive) | -25.9% (inactive) | 114 | -1.14 | 1.4 | 1.29 | 1.63% (inactive) | -0.415 (inactive) | -3.7e-05 (inactive) | 0.00474 (inactive) | inactive | -3.01% (inactive)
13 | CCOC(=O)NC(Nc1sc2c(c1C(N)=O)CCCC2)(C(=O)OCC)C(F)(F)F (stereo not given) | 707 | -5.7% (inactive) | -51.4% (inactive) | 144 | 0.203 | -0.663 | 1.92 | 16.5% (inactive) | -0.448 (inactive) | -1.9e-05 (inactive) | 0.00659 (inactive) | inactive | 1.44% (inactive)
14 | Cn1c(=O)[nH]c2cc(Cl)cnc21 | 378 | -14% (inactive) | -133% (inactive) | 108 | 0.823 | -0.334 | -1.3 | 3.42% (inactive) | -0.492 (inactive) | -3.9e-05 (inactive) | 0.00408 (inactive) | inactive | 9.47% (inactive)
15 | CCSc1nc2sc3c(c2c(=O)n1C1CCCCC1)CCN(C)C3 | 364 | -10% (inactive) | -37.3% (inactive) | 101 | -0.995 | 0.578 | 0.504 | -8.59% (inactive) | -0.419 (inactive) | -6.1e-05 (inactive) | 0.00313 (inactive) | inactive | -2.62% (inactive)
16 | CC(NC(=O)OCc1ccccc1)C(=O)OCN1C(=O)c2ccccc2C1=O (stereo not given) | 519 | -9.1% (inactive) | -64.3% (inactive) | 130 | 0.544 | -1.4 | 0.638 | -3.97% (inactive) | -0.391 (inactive) | -4.8e-06 (inactive) | 0.00711 (inactive) | inactive | 28% (inactive)
17 | Cn1c(N2CCN(c3ccccn3)CC2)nc2c1c(=O)n(Cc1ccccc1Cl)c(=O)n2C | 738 | 4.2% (inactive) | -56.1% (inactive) | 177 | -0.827 | -0.0696 | 1.36 | 13.9% (inactive) | -0.465 (inactive) | -0.000144 (inactive) | 0.00667 (inactive) | inactive | 5.36% (inactive)
18 | Cc1cc(=O)oc2cc(OCC(=O)NCc3cccnc3)ccc12 | 618 | 9% (inactive) | -1.6% (inactive) | 105 | -0.419 | -0.48 | 0.0246 | -3.95% (inactive) | -0.428 (inactive) | -5e-05 (inactive) | 0.00447 (inactive) | inactive | -0.087% (inactive)
19 | Cc1ccc(-c2nn(C)c(=O)c3ccccc23)cc1CN1CCOCC1 | 424 | -0.6% (inactive) | -40.3% (inactive) | 145 | 0.246 | 0.445 | -0.955 | 6.04% (inactive) | -0.452 (inactive) | -3.3e-05 (inactive) | 0.00454 (inactive) | inactive | -2.85% (inactive)
20 | CN(CCNC(=O)c1ccc(/C=N/O)nc1)Cc1ccccc1 | 620 | -9.1% (inactive) | -41% (inactive) | 182 | -0.419 | -0.398 | -0.0227 | 1.63% (inactive) | -0.479 (inactive) | -5.2e-05 (inactive) | 0.00471 (inactive) | inactive | 1.08% (inactive)
